From ChEMBL document CHEMBL1140231, “Design, synthesis, and evaluation of tricyclic, conformationally constrained small-molecule mimetics of second mitochondria-derived activator of caspases” (J Med Chem, 2008)
Activity calls are given as the source filed them. No cut-off for these calls is given here.

Key:
MDA-MB-231 [1] = experiment: Induction of cell death in human MDA-MB-231 cells at 1 uM after 48 hrs by trypan blue assay; format: functional
Summary of the method: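 MDA-MB-231 breast cancer cells exposed to compound for 48 hours. Viability scored by trypan blue exclusion. Read-out is percentage of cells dead.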

MDA-MB-231 [2] = experiment: Growth inhibition of human MDA-MB-231 cells after 4 days by WST8 assay; conditions: MDA-MB-231, 96 h
MDA-MB-231 [3] = experiment: Induction of degradation of cIAP1 in human MDA-MB-231 cells after 24 hrs by Western blot analysis; format: functional, cell-based
Summary of the method: (§1)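 MDA-MB-231 breast cancer cells exposed to a range of concentrations for 24 hours; lysate proteins probed by Western blot with specific antibodies against cIAP-1, caspase-8, and pro- and cleaved PARP.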

MDA-MB-231 [4] = experiment: Induction of cell death in human MDA-MB-231 cells after 48 hrs by trypan blue assay; format: functional, cell-based
Summary of the method: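 MDA-MB-231 breast cancer cells exposed to a range of compound concentrations for 48 hours; viability scored by trypan blue exclusion; percent dead cells reported.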

MDA-MB-231 [5] = experiment: Induction of degradation of cIAP1 in human MDA-MB-231 cells upto 100 nM after 24 hrs by Western blot analysis; format: functional, cell-based; summary of the method: as §1
MDA-MB-231 [6] = experiment: Induction of poly(ADP-ribose) polymerase cleavage in human MDA-MB-231 cells within 24 hrs by Western blot analysis; format: functional, cell-based; summary of the method: as §1
MDA-MB-231 [7] = experiment: Induction of caspase 8 processing in human MDA-MB-231 cells within 24 hrs by Western blot analysis; format: functional, cell-based; summary of the method: as §1

Structure (SMILES): CN[C@@H](C)C(=O)N[C@H]1Cc2ccccc2[C@H]2CCC[C@@H](C(=O)NC(c3ccccc3)c3ccccc3)N2C1=O
- Activity (MDA-MB-231 [1]): <20%
- IC50 (MDA-MB-231 [2]): 1370 nM
- Activity (MDA-MB-231 [3]): Active
- Activity (MDA-MB-231 [4]): Dose-dependent effect

Structure (SMILES): CN[C@@H](C)C(=O)N[C@H]1Cc2ccccc2[C@H]2CC[C@@H](C(=O)NC(c3ccccc3)c3ccccc3)N2C1=O
- Activity (MDA-MB-231 [3]): Active
- Activity (MDA-MB-231 [4]): Dose-dependent effect

Structure (SMILES): CN[C@@H](C)C(=O)N[C@H]1Cc2ccccc2[C@H]2CC[C@@H](C(=O)N[C@@H]3CCCc4ccccc43)N2C1=O
- Activity (MDA-MB-231 [1]): 75%
- Activity (MDA-MB-231 [5]): Active
- Activity (MDA-MB-231 [3]): Active
- Activity (MDA-MB-231 [6]): Dose-dependent effect
- Activity (MDA-MB-231 [7]): Dose-dependent effect
- Activity (MDA-MB-231 [4]): Dose-dependent effect
